Values joined by “and” are separate entries in the source; they are usually repeats but may differ in a detail not shown here. Equal entries are not always repeated. Where two headings read alike, the source gives them in different places.
Columns and labels:
bovine spleen ADA [1] = target: T1, bovine spleen ADA (Bos taurus, UniProt P56658); assay: Cuvette fluorescence assay of ADA; assay type: biochemical
T1 sequence (P56658 1-363): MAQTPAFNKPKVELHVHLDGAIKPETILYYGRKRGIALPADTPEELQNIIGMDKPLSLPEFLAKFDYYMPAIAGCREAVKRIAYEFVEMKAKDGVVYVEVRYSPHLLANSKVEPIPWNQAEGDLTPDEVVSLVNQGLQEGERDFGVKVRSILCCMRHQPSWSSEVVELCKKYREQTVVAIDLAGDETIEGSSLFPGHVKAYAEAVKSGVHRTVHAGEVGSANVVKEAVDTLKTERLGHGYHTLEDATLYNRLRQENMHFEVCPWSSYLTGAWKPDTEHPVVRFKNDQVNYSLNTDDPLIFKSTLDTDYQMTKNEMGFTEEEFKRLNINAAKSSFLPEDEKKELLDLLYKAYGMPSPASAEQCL
Summary of the method: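 Bovine spleen ADA, diluted to 1.15 U mL⁻¹ in 50 mM phosphate buffer pH 7.4 and kept on ice. Test compound (final 1–1000 µM, 0.1 µM for one analogue; DMSO stocks) and tzA (1 mM DMSO stock) were stirred 1 min in buffer in a quartz cuvette at 25.0 °C. ADA was then added. Emission at 410 nm (excitation 322 nm) was read every 10 s for 20 min.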

ADA [2] = conditions: non-HTS assay format; ref 8e; cited from earlier work
ADA [3] = conditions: ref Cristalli et al. 1a; cited from earlier work
bovine spleen ADA [4] = target: T1, bovine spleen ADA; assay: HTS plate-reader fluorescence assay of ADA; assay type: biochemical; conditions: 200 μM, initial MBP library screen, relative to negative control
[5] = converted from IC50 by Cheng-Prusoff, three independent experiments
[6] = cuvette, 25 °C, three independent experiments

C[C@H]1CN=C(c2ccccc2O)O1 [Compound 6, (S)-2-(5-Methyl-4,5-dihydrooxazol-2-yl)phenol]
IC50 (bovine spleen ADA [1]): 194 ± 4 µM
Ki (bovine spleen ADA [1]): 161 ± 3 µM

erythro-9-(2-hydroxy-3-nonyl) adenine [EHNA]
IC50 (ADA [2]): 0.023 ± 0.004 µM
Ki (ADA [2]): 0.019 ± 0.004 µM
Ki (ADA [3]): ~0.005 µM

Oc1ccccc1-c1ncco1 [Compound 4, 2-oxazolyl phenol]
percent inhibition of ADA (bovine spleen ADA [4]): 61%
Ki (bovine spleen ADA [1]; [5]): 215 ± 12 µM
IC50 (bovine spleen ADA [1]; [6]): 260 ± 14 µM

Oc1ccccc1-c1ncc[nH]1 [Compound 3, 2-imidazolyl phenol]
percent inhibition of ADA (bovine spleen ADA [4]): ~ 83% and 83%
Ki (bovine spleen ADA [1]; [5]): 77 ± 14 µM
IC50 (bovine spleen ADA [1]; [6]): 93 ± 17 µM

C[C@@H]1CN=C(c2ccccc2O)O1 [Compound 7, (R)-2-(5-Methyl-4,5-dihydrooxazol-2-yl)phenol]
IC50 (bovine spleen ADA [1]): 188 ± 10 µM
Ki (bovine spleen ADA [1]): 156 ± 8 µM

From article PMC7815202 (ChemMedChem, 2020)
